In BindingDB's records for doi:10.1021/jm980722p (Merck Research Laboratories, 1999):
pIC50: −log10 of the molar value.

The compounds below were run against Integrin alpha-IIb/beta-3 (Homo sapiens, UniProt P08514+P05106) (assay: The compound was tested in vitro for the inhibition of aggregation of human gel-filtered platelets(GFP)).
Summary of the method: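 Human gel-filtered platelets at 2 × 10⁸/mL were mixed with 0.1 mg/mL human fibrinogen, 1 mM CaCl₂ and the test compound, then challenged with ADP. Aggregation was read by light transmittance at 37 °C against control samples.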

Integrin alpha-IIb/beta-3, sequence (P05106 27-788 limits assumed): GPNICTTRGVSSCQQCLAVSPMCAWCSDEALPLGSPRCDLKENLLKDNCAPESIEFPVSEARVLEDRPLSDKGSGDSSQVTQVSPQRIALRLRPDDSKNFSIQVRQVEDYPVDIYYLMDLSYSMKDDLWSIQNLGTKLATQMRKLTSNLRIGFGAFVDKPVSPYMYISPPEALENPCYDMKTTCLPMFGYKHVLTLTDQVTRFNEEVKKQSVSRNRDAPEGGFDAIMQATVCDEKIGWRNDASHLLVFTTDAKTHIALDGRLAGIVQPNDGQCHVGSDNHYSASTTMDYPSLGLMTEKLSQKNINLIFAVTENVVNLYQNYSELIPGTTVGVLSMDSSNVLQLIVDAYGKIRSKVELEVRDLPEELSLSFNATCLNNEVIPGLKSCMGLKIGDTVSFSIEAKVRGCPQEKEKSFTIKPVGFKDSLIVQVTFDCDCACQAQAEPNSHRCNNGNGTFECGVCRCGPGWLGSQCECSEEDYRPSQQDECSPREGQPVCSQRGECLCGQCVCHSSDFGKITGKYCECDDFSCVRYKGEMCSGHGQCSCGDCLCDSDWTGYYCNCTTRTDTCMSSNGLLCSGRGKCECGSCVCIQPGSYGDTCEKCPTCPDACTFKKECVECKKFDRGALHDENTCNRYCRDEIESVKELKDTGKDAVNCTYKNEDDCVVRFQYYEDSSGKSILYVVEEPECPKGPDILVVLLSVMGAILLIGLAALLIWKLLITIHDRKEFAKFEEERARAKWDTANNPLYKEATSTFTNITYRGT
Integrin alpha-IIb/beta-3, sequence (P08514 32-887 limits assumed): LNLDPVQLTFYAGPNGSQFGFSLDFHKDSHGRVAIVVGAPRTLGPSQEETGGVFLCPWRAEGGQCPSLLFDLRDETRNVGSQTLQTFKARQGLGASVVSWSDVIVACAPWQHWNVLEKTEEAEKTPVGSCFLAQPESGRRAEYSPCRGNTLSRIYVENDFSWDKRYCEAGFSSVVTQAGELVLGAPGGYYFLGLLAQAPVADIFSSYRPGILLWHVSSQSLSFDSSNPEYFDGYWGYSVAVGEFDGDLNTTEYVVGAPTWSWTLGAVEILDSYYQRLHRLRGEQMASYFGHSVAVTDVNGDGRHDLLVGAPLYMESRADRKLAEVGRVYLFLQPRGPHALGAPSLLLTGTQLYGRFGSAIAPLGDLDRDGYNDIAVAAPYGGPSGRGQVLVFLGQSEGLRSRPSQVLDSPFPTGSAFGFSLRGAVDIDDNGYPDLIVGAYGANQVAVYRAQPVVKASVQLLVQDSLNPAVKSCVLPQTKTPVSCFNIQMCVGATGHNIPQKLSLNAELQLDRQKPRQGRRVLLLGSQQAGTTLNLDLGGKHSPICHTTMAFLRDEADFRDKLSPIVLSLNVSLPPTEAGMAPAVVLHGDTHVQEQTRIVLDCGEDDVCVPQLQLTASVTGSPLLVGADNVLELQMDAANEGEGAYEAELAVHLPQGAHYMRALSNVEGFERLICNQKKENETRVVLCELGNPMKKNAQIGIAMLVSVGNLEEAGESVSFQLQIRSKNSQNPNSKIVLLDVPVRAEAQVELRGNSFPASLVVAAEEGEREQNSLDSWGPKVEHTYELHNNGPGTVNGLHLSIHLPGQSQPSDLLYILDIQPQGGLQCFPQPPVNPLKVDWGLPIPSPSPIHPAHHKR
Integrin alpha-IIb/beta-3, sequence (P08514 891-1039 limits assumed): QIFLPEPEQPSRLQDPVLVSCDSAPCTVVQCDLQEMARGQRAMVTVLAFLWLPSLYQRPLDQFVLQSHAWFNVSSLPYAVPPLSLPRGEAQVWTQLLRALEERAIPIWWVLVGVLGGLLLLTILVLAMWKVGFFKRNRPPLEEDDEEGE

| SMILES | pIC50 |
| --- | --- |
| CS(=O)(=O)N[C@@H](CNC(=O)c1cc2sc(CCC3CCNCC3)cc2s1)C(=O)O [(S)-2-Methanesulfonylamino-3-{[5-(2-piperidin-4-yl-ethyl)-thieno[3,2-b]thiophene-2-carbonyl]-amino}-propionic acid] | 7.85 |
| O=C(NC[C@@H](NS(=O)(=O)c1cccnc1)C(=O)O)c1cc2cc(CCC3CCNCC3)sc2s1 | 7.72 |
| O=C(NC[C@H](NS(=O)(=O)c1cccnc1)C(=O)O)c1cc2cc(CCCC3CCNCC3)sc2s1 [(S)-3-{[5-(3-Piperidin-4-yl-propyl)-thieno[2,3-b]thiophene-2-carbonyl]-amino}-2-(pyridine-3-sulfonylamino)-propionic acid] | 7.64 |
| O=C(NC[C@H](NS(=O)(=O)c1cccnc1)C(=O)O)c1cc2sc(CCC3CCNCC3)cc2s1 [(S)-3-{[5-(2-Piperidin-4-yl-ethyl)-thieno[3,2-b]thiophene-2-carbonyl]-amino}-2-(pyridine-3-sulfonylamino)-propionic acid] | 7.82 |
| CS(=O)(=O)N[C@@H](CNC(=O)c1cc2cc(CCC3CCNCC3)sc2s1)C(=O)O [(S)-2-Methanesulfonylamino-3-{[5-(2-piperidin-4-yl-ethyl)-thieno[2,3-b]thiophene-2-carbonyl]-amino}-propionic acid] | 7.82 |
| O=C(O)CCNC(=O)c1cc2sc(CCC3CCNCC3)cc2s1 [3-{[5-(2-Piperidin-4-yl-ethyl)-thieno[3,2-b]thiophene-2-carbonyl]-amino}-propionic acid] | 6.30 |
| CCCCS(=O)(=O)N[C@@H](CNC(=O)c1cc2cc(CCC3CCNCC3)sc2s1)C(=O)O [(S)-2-(Butane-1-sulfonylamino)-3-{[5-(2-piperidin-4-yl-ethyl)-thieno[2,3-b]thiophene-2-carbonyl]-amino}-propionic acid] | 7.49 |
| O=C(O)CCNC(=O)c1cc2cc(CCC3CCNCC3)sc2s1 [3-{[5-(2-Piperidin-4-yl-ethyl)-thieno[2,3-b]thiophene-2-carbonyl]-amino}-propionic acid] | 6.39 |
| O=C(NC[C@@H](NS(=O)(=O)c1ccccc1)C(=O)O)c1cc2cc(CCC3CCNCC3)sc2s1 | 7.44 |
| O=C(NC[C@H](NS(=O)(=O)c1cccnc1)C(=O)O)c1cc2cc(C3CCNCC3)sc2s1 [(S)-3-[(5-Piperidin-4-yl-thieno[2,3-b]thiophene-2-carbonyl)-amino]-2-(pyridine-3-sulfonylamino)-propionic acid] | 7.68 |

The next compounds have a higher pIC50 than those just listed; values first:

| pIC50 | SMILES |
| --- | --- |
| 7.89 | O=C(NC[C@H](NS(=O)(=O)c1cccs1)C(=O)O)c1cc2sc(CCC3CCNCC3)cc2s1 [(S)-3-{[5-(2-Piperidin-4-yl-ethyl)-thieno[3,2-b]thiophene-2-carbonyl]-amino}-2-(thiophene-2-sulfonylamino)-propionic acid] |
| 7.96 | O=C(NC[C@H](NS(=O)(=O)c1ccc(Cl)cc1)C(=O)O)c1cc2cc(CCC3CCNCC3)sc2s1 [(S)-2-(4-Chloro-benzenesulfonylamino)-3-{[5-(2-piperidin-4-yl-ethyl)-thieno[2,3-b]thiophene-2-carbonyl]-amino}-propionic acid] |
| 8.00 | CCCCS(=O)(=O)N[C@@H](CNC(=O)c1cc2sc(CCC3CCNCC3)cc2s1)C(=O)O [(S)-2-(Butane-1-sulfonylamino)-3-{[5-(2-piperidin-4-yl-ethyl)-thieno[3,2-b]thiophene-2-carbonyl]-amino}-propionic acid] |
| 8.00 | CCOCCS(=O)(=O)N[C@@H](CNC(=O)c1cc2sc(CCC3CCNCC3)cc2s1)C(=O)O [(S)-2-(2-Ethoxy-ethanesulfonylamino)-3-{[5-(2-piperidin-4-yl-ethyl)-thieno[3,2-b]thiophene-2-carbonyl]-amino}-propionic acid] |
| 8.05 | O=C(NC[C@H](NS(=O)(=O)c1cccs1)C(=O)O)c1cc2cc(CCC3CCNCC3)sc2s1 [(S)-3-{[5-(2-Piperidin-4-yl-ethyl)-thieno[2,3-b]thiophene-2-carbonyl]-amino}-2-(thiophene-2-sulfonylamino)-propionic acid] |
| 8.15 | CCOCCS(=O)(=O)N[C@@H](CNC(=O)c1cc2cc(CCC3CCNCC3)sc2s1)C(=O)O [(S)-2-(2-Ethoxy-ethanesulfonylamino)-3-{[5-(2-piperidin-4-yl-ethyl)-thieno[2,3-b]thiophene-2-carbonyl]-amino}-propionic acid] |
